Assay results reported in ChEMBL document CHEMBL3853349, “Diversity-Oriented Synthesis as a Strategy for Fragment Evolution against GSK3β” (ACS Med Chem Lett, 2016).
pIC50, pKd: −log10 of the molar value. Activity calls are given as the source filed them. The rule behind the calls is not given here.

Key:
[1] = biological target: T1, Glycogen synthase kinase-3 beta (Homo sapiens, UniProt P49841); test: Binding affinity to GSK-3 beta (unknown origin) assessed as thermal shift at 1.25 mM by differential scanning fluorimetry
Method in brief: (§1)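 Differential scanning fluorimetry on GSK3β, reported as thermal stabilization ΔT in °C. Compounds were tested at 2.5 mM by default; the growth-vector analogue set was run at 1.25 mM for ranking.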
Target sequence in this assay (P49841 whole entry, looked up): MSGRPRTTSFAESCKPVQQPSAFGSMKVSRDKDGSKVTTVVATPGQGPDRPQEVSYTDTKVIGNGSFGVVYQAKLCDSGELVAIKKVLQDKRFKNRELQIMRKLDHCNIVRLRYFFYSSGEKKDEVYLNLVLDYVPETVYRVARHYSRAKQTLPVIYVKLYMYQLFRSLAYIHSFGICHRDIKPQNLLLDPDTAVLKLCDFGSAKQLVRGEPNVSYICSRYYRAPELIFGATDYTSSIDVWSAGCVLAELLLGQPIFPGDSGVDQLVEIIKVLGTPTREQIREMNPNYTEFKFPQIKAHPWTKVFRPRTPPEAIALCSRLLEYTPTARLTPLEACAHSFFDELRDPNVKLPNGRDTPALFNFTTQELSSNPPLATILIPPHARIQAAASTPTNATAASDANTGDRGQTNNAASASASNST

[2] = biological target: T1, Glycogen synthase kinase-3 beta; test: Inhibition of recombinant full-length N-terminal GST tagged human GSK-3 beta expressed in baculovirus infected Sf9 insect cells at 1 mM using GSM as substrate after 5 mins by ADP-Glo luminescence assay
Method in brief: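 Single-point ADP-Glo biochemical inhibition of GSK3β with compound at 1 mM, used to rank analogues alongside DSF.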
Target sequence in this assay (P49841 whole entry, looked up): as above

[3] = biological target: T1, Glycogen synthase kinase-3 beta; test: Binding affinity to GSK-3 beta (unknown origin) after 30 mins by isothermal titration calorimetry
Target sequence in this assay (P49841 whole entry): as the sequence (P49841 whole entry, looked up) above

[4] = biological target: T1, Glycogen synthase kinase-3 beta; test: Inhibition of recombinant full-length N-terminal GST tagged human GSK-3 beta expressed in baculovirus infected Sf9 insect cells using GSM as substrate after 5 mins by ADP-Glo luminescence assay
Target sequence in this assay (P49841 whole entry): as the sequence (P49841 whole entry, looked up) above

Homo sapiens = species on record: Homo sapiens; test: Selectivity ratio of IC50 for CDK5 (unknown origin) to IC50 for GSK-3 beta (unknown origin)
[5] = biological target: T1, Glycogen synthase kinase-3 beta; test: Binding affinity to GSK-3 beta (unknown origin) assessed as assessed as thermal shift at 2.5 mM by differential scanning fluorimetry; method in brief: as §1
Target sequence in this assay (P49841 whole entry, looked up): as above

[6] = biological target: T1, Glycogen synthase kinase-3 beta; test: Binding affinity to GSK-3 beta (unknown origin) by WaterLOGSY NMR analysis
Target sequence in this assay (P49841 whole entry, looked up): as above

[7] = biological target: T1, Glycogen synthase kinase-3 beta; test: Binding affinity to GSK-3 beta (unknown origin) by STD NMR analysis
Target sequence in this assay (P49841 whole entry, looked up): as above

Row | Compound | deltaT [1] | inhibition [2] | deltaT [5] | other results
1 | O=C1Nc2ncccc2N[C@@H]1Cc1c[nH]c2ccccc12 | 4.5 °C | 94% |  | pKd [3]: 5.05; pIC50 [4]: 4.74; Ratio IC50 (Homo sapiens): 50
2 | C[C@H]1Nc2ccncc2NC1=O |  | 61% | 1.6 °C | 
3 | C[C@@H]1Nc2cccnc2NC1=O | 0 °C | 19% | 0.5 °C | 
4 | O=C1Nc2ncccc2N[C@H]1Cc1c[nH]c2ccccc12 | 1.7 °C | 76% |  | pIC50 [4]: 3.49
5 | O=C1Nc2ncccc2N[C@H]1CO |  |  | 0.5 °C | 
6 | C[C@@H]1Nc2ccncc2NC1=O |  | 69% | 1.4 °C | 
7 | C[C@@H]1Nc2ncccc2NC1=O |  | 63% | 1 °C | 
8 | CC(C)[C@@H]1Nc2cccnc2NC1=O | 0 °C | 25% |  | 
9 | CC(C)[C@H]1Nc2cccnc2NC1=O | 1.6 °C | 57% | 2.3 °C | 
10 | C[C@@H]1Nc2ccccc2NC1=O |  | 9% | 0 °C | 
11 | C[C@H]1Nc2ccccc2NC1=O |  | 12% | 0 °C | 
12 | CC1(C)Nc2cccnc2NC1=O |  | 26% | 0.7 °C | 
13 | O=C1Nc2ncccc2N[C@H]1Cc1ccccc1 | 0 °C | 55% |  | 
14 | O=C1Nc2ncccc2N[C@@H]1Cc1ccccc1 | 1.6 °C | 63% |  | 
15 | Cc1nc2cccnc2[nH]c1=O | 0.5 °C | 35% |  | 
16 | C[C@H]1Nc2ncccc2NC1=O |  | 66% | 1.4 °C | 
17 | C[C@@H]1Nc2cnccc2NC1=O |  | 29% | 0.5 °C | 
18 | O=C1Nc2ncccc2N[C@@H]1Cc1ccc(O)cc1 | 2.9 °C | 88% |  | 
19 | O=C1Nc2ncccc2N[C@H]1Cc1ccc(O)cc1 | 2.1 °C | 78% |  | 
20 | C[C@H]1Nc2cccnc2NC1=O | 1 °C | 46% | 1.7 °C | Activity [6]: Active; pKd [3]: 3.22; Activity [7]: Active
21 | C[C@H]1Nc2cnccc2NC1=O |  | 25% | 0.5 °C | 
22 | C[C@H]1Nc2cccnc2N(C)C1=O |  | 19% | 0 °C | 
23 | C[C@@H]1CNc2ncccc2N1 |  | 17% | 0 °C | 
24 | O=C1Nc2ncccc2N2C[C@H](O)C[C@@H]12 |  |  | 0.8 °C | 
